Screening data (PubChem BioAssay)
RORa activator: activators of orphan receptor RORA, primary screen, cell-based, luminescence. CHO-K1 Gal4-RORA LBD luciferase reporter; percent increase over mock-subtracted basal signal. Nuclear receptor ROR-alpha (Homo sapiens), P35398. 65,000 tested, 1.5% active. AID 560, 2006. activation, % at 10 µM;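 active means activation above the mean of all tested compounds plus 3 SD, cut at about 49% in these data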;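 further: 0% = DMSO-treated RORA cells and 100% = added signal equal to DMSO minus mock-transfected cells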
Htt clearance: clearance of mutant huntingtin inclusions, primary screen, imaging, HeLa Exon1htt(103Q)mCFP, confocal imaging | aggregate imaging; zero = plate's median compound well | inhibition, % at 1.5 µM | 47,000 tested, 0.42% active | AID 853, 2007;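 active means inhibition of aggregate fluorescence above about 70%, also judged a hit by eye on the cell image, limit read from the data, passing the limit was not always enough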;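 further: cells exposed to compound for three days before fixation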
SF-1 act: activators of human SF-1, primary screen, cell-based, CHO-K1, Gal4-SF-1 LBD, luciferase luminescence. Steroidogenic factor 1 (Homo sapiens), Q13285. CHO-K1 Gal4-SF-1 LBD luciferase reporter; % increase over DMSO SF-1-specific signal. activation, % at 10 µM. 65,000 tested, 1.9% active;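 active means activation above the mean activation of all tested compounds plus 3 SD, cut at about 50% in these data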
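material = CHO-K1 cells with Gal4–hSF-1 LBD chimera plus Gal4-driven luciferase | compound = 10 µM single point, 1% DMSO | incubation = 20 h compound exposure at 37 °C after 1 h cell settling | measured by = SteadyLite luciferase luminescence | evaluation = percent activation relative to DMSO median and mock-transfected background | control set = DMSO negative control and −SF1 background wells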
M1 antagonist: antagonists of rat M1 muscarinic receptor | CHO-M1 cells, Fluo-4 calcium, ACh EC80 antagonist mode; active compounds read low | B-score at 10 µM | 64,000 tested, 3.4% active | AID 628, 2007;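 active means calcium fluorescence response, raw or row-and-column corrected B-score, differing from the plate sample mean either way at a set confidence level, mostly lower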
Target sequence (P08482 whole entry, looked up): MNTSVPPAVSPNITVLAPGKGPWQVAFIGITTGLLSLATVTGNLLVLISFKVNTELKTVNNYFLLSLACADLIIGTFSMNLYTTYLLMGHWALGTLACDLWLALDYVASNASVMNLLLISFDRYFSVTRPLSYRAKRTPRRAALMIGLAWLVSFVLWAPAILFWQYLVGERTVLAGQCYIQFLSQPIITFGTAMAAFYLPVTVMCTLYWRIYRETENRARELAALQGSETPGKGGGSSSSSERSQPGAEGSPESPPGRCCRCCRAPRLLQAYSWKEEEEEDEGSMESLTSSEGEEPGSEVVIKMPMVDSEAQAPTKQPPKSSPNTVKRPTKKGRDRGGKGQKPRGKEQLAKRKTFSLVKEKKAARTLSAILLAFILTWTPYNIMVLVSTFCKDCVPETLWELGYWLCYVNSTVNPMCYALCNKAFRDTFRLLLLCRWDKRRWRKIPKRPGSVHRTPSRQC
D1 allo mod: D1 CRE-luciferase signal change, two-sided – cell-based, HEK293 D1, dopamine EC30, D1 allosteric modulator project, primary screen | D(1A) dopamine receptor (Homo sapiens), P21728 | dopamine EC30 potentiation; actives deviate in either direction | B-score at 10 µM | 58,000 tested, 5.9% active | AID 641, 2007;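 active means luminescence count or its row- and column-corrected plate score outside the 99.7% band of the plate's sample wells, on either side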
M1 agonist: M1 muscarinic receptor agonists, primary screen, CHO-M1 cells, Fluo-4 calcium, agonist mode. Muscarinic acetylcholine receptor M1. Fluo-4 calcium fluorescence; active compounds read high. B-score at 10 µM. 64,000 tested, 3% active;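 active means fluorescence rise, raw or as B-score row- and column-corrected plate score, outside the 99.7% band of its plate's samples, either direction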
Active calls of the source: *; / = not tested or not shown. In the library only some 11% were active in any assay of this set; here they are far more common.

SMILES	RORa activator	Htt clearance	SF-1 act	M1 antagonist	D1 allo mod	M1 agonist
c1cnc2c(OCc3nc4ccccc4[nH]3)cccc2c1	82*	-17	65*	0.8	-1.6	0.19
CCOC(=O)CNc1c(N2CCN(c3ccccn3)CC2)c(=O)c1=O	-2	/	13	1.1*	0.51	0.31
Cn1c(=O)cc(SCC(=O)NCCCN2CCN(c3ccccc3F)CC2)c2ccccc21	0	/	-10	-0.34	0.071	-0.0048
O=c1[nH]c2cc3c(cc2cc1CN(Cc1nnnn1CC1CCCO1)C1CCCC1)OCO3 (centres undefined)	-10	/	12	-1.1	-3.3*	0.59
CCCOC(=O)CSc1nc(N)c(C#N)c(-c2ccco2)c1C#N	/	-39	/	/	/	/
Cc1sccc1C1C(C#N)=C(N)SC(N)=C1C#N	-12	/	-11	0.44	-1.2	130*
O=C(c1cnn(-c2nc3ccccc3s2)c1)c1ccccc1O	52*	-68	36	0.59	/	-0.11
CCN(CC)CC(=O)Nc1nc(-c2ccc(Cl)cc2)cs1	/	26	/	/	/	/
COc1cccc(C2=NOC(C(=O)N3CCOCC3)C2)c1 (centres undefined)	20	/	57*	0.37	-1.3	0.03
COc1ccccc1N1CCN(C/C(C)=C/c2ccccc2)CC1	-14	/	-8	-1.2	-3.6*	-1.1
CCc1ccc(CN2CCN(C(=O)c3cccc(OC)c3OC)CC2)cc1	/	27	/	/	/	/
COC(=O)c1ccc(N(C(=O)CNC(=O)c2ccco2)C(C(=O)NC2CCCC2)c2ccco2)cc1 (centres undefined)	/	-35	/	/	/	/
COc1cccc(-c2nc(-c3ccccn3)no2)c1OC	15	54	50*	0.21	/	0.17
O=C(CCS(=O)(=O)c1cccs1)N1CCCC1	12	-18	28	-0.48	0.73	-0.41
c1ccc(-c2n[nH]c(-c3ccccn3)n2)nc1	24	/	78*	-0.27	-0.25	0.18
COc1ccc(NC(=O)N2CCCc3ccccc32)cc1	23	14	14	0.11	2.4	0.1
COc1ccccc1OCC(=O)Nc1ccccc1C(=O)NCc1ccco1	/	9	/	/	/	/
O=c1nc2n(c3ccc(Br)cc13)CCS2	/	-140	/	/	/	/
O=C(Cn1c(C(=O)NCCCN2CCOCC2)cc2sccc21)c1ccccc1	-9	/	0	-1.5	/	-0.036
Cc1ccc2[nH]c3c(N4CCOCC4)ncnc3c2c1	2	/	-12	0.11	-0.32	1.6
Cc1c(-c2nc(N)nc(Nc3ccc(F)cc3)n2)oc2ccccc12	74*	-28	78*	-0.082	1.6	-0.27
O=C(O)c1cccc(NCc2cccnc2)c1	/	32	/	/	/	/
CC(=O)/C=C(\C)Nc1ccc(-c2cnc(-c3ccccc3)o2)cc1	88*	/	57*	0.56	-2.5	-1.4
Cc1ccc(NC(=O)Nc2ccc(F)cc2)nc1	25	-41	83*	-1.3	0.077	-0.055
c1ccc2c(c1)CCN(c1nc3cc4c(cc3s1)OCCO4)C2	-64	28	-60	-0.38	-6.1*	0.04
SMILES	RORa activator	Htt clearance	SF-1 act	M1 antagonist	D1 allo mod	M1 agonist
Cc1cc(C(=O)Nc2sc3c(c2C#N)CCCC3)no1	41	/	71*	0.51	-1	-1.9
CC(=O)c1ccc(NC(=O)c2ccn[nH]2)cc1	24	/	40	-0.025	-2.2*	-1.1
Cc1cc(NC(=O)c2cc(C3CC3)on2)no1	5	/	33	0.24	/	0.21
Cn1c(=O)[nH]c(=O)c2[nH]c(CN3CCN(Cc4ccccc4)CC3)nc21	4	/	15	2	-4.3*	0.91
O=C(Cn1nc(-c2ccccc2)ccc1=O)NCCN1CCN(Cc2ccccc2)CC1	0	/	-6	0.54	-5*	0.23
N#C/C(=C1\CCCN1)c1nc2ccccc2c(=O)[nH]1	-8	28	-1	0.81	0.53	0.53
